Measurements: ChEMBL document CHEMBL2057155, “Synthesis of betulinic acid derivatives as entry inhibitors against HIV-1 and bevirimat-resistant HIV-1 variants” (Bioorg Med Chem Lett, 2012)

Experiments:
[1] = test system: Human immunodeficiency virus 1; assay: Antiviral activity against bevirimat-resistant HIV1 NL4-3 harboring QVT motif of Gag SP1 deltaT371 mutant infected in human MT4 cells assessed as reduction of viral p24 level cells […] relative to wild type HIV1 NL4-3 after 4 days by ELISA; type: functional, organism-based; details: Human immunodeficiency virus 1, NL4-3, MT4, 96 h
Outline: (§1)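 Multi-cycle viral replication assay in MT4 cells, run in parallel against wild-type NL4-3 and NL4-3 variants carrying V370A, ΔV370 or ΔT371 in Gag.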

[2] = test system: Human immunodeficiency virus 1; assay: Antiviral activity against bevirimat-resistant HIV1 NL4-3 harboring QVT motif of Gag SP1 deltaV370 mutant infected in human MT4 cells assessed as reduction of viral p24 level cells […] relative to wild type HIV1 NL4-3 after 4 days by ELISA; type: functional, organism-based; details: Human immunodeficiency virus 1, NL4-3, MT4, 96 h; outline: as §1
[3] = test system: Human immunodeficiency virus 1; assay: Antiviral activity against bevirimat-resistant HIV1 NL4-3 harboring QVT motif of Gag SP1 V370A mutant infected in human MT4 cells assessed as reduction of viral p24 level cells […] relative to wild type HIV1 NL4-3 after 4 days by ELISA; type: functional, organism-based; details: Human immunodeficiency virus 1, NL4-3, MT4, 96 h
[4] = Cytotoxicity against human MT4 assessed as cell viability after 2 days; type: cell-based; details: MT4 cells, read-out: TD50
[5] = test system: Human immunodeficiency virus 1; assay: Antiviral activity against HIV1 NL4-3 infected in human TZM-bl cells assessed as reduction in luciferase gene expression by luminescence assay; type: functional, organism-based; details: Human immunodeficiency virus 1, NL4-3, TZM-bl
Outline: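 Single-cycle HIV-1 NL4-3 infection of TZM-bl cells; HIV-1 tat-driven luciferase expression after viral entry read as the measure of inhibition. […] control is NL4-3 infection without compound. Values are the mean of two or more independent experiments with standard deviation.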

[6] = test system: Human immunodeficiency virus 1; assay: Antiviral activity against wild type HIV1 NL4-3 infected in human MT4 cells assessed as reduction of viral p24 level cells […] relative to wild type HIV1 NL4-3 after 4 days by ELISA; type: functional, organism-based; details: Human immunodeficiency virus 1, NL4-3, MT4, 96 h
Liver microsomes [7] = details: human, 1 µM
[8] = test system: Human immunodeficiency virus 1; assay: Ratio of EC50 for bevirimat-resistant HIV1 NL4-3 harboring QVT motif of Gag SP1 V370A mutant to EC50 for wild type HIV1 NL4-3; type: functional
Outline: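 Multi-cycle viral replication assay in MT4 cells infected with wild-type HIV-1 NL4-3 or the V370A Gag variant. EC50 was determined against each virus, and the fold ratio was taken as mutant EC50 over wild-type EC50.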

[9] = test system: Human immunodeficiency virus 1; assay: Antiviral activity against HIV1 NL4-3 harboring QVT motif of Gag SP1 V370A mutant infected in human TZM-bl cells by fluorescence assay relative to wild type HIV1 NL4-3; type: functional
Outline: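 Single-round infection of TZM-bl cells with HIV-1 NL4-3 or the NL4-3 V370A mutant. Tat-driven luciferase expression after viral entry was the read-out. Inhibition was taken as the reduction in luciferase signal relative to infected controls without compound, expressed as relative fluorescence units.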

Liver microsomes [10] = assay: Half life in human liver microsomes at 1 uM
[11] = Cytotoxicity against human TZM-bl assessed as cell viability at 4 uM after 2 days; type: cell-based; details: 48 h
Outline: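 Toxicity to TZM-bl cells was checked within the single-cycle infection assay at 4 μM.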

## C=C(C)[C@@H]1CC[C@]2(C(=O)O)CC[C@]3(C)[C@H](CC[C@@H]4[C@@]5(C)CC[C@H](OC(=O)CC(C)(C)C(=O)O)C(C)(C)[C@@H]5CC[C@]43C)[C@@H]12 [BEVIRIMAT]
[1]
  EC50: > 4000 nM
[2]
  EC50: > 4000 nM
[3]
  EC50: > 4000 nM
[4]
  CC50 at 48 h: > 10000 nM

## Cc1cc(/C=C/C#N)cc(C)c1Nc1ccnc(Nc2ccc(C#N)cc2)n1 [RILPIVIRINE]
[4]
  CC50 at 48 h: > 100 nM

## C=C(C)[C@@H]1CC[C@]2(C(=O)NCCCCCCCCC(=O)N[C@@H](CCC(N)=O)C(=O)OC)CC[C@]3(C)[C@H](CC[C@@H]4[C@@]5(C)CC[C@H](O)C(C)(C)[C@@H]5CC[C@]43C)[C@@H]12
[5]
  EC50: 90 nM
[6]
  EC50: 1720 nM
Liver microsomes [7]
  CLH: 230 µL/min/mg
[8]
  Ratio EC50: 5
[3]
  EC50: 20 nM
[9]
  fold change (FC): 2
[4]
  CC50 at 48 h: 4800 nM
Liver microsomes [10]
  t1/2: 30.13 min
[11]
  Activity: Non-toxic

## C=C(C)[C@@H]1CC[C@]2(C(=O)NCCCCCCCNC(C)=O)CC[C@]3(C)[C@H](CC[C@@H]4[C@@]5(C)CC[C@H](O)C(C)(C)[C@@H]5CC[C@]43C)[C@@H]12
[5]
  EC50: 80 nM
[1]
  EC50: 27 nM
[6]
  EC50: 120 nM
Liver microsomes [7]
  CLH: 272 µL/min/mg
[2]
  EC50: 6 nM
[3]
  EC50: 190 nM
[9]
  fold change (FC): 2
[4]
  CC50 at 48 h: 12600 nM
Liver microsomes [10]
  t1/2: 25.48 min
[11]
  Activity: Non-toxic

## COC(=O)[C@H](CCC(N)=O)NC(=O)CCCCCCCCNC(=O)[C@]12CC[C@@H](C(C)C)[C@@H]1[C@H]1CC[C@@H]3[C@@]4(C)CC[C@H](O)C(C)(C)[C@@H]4CC[C@@]3(C)[C@]1(C)CC2
[5]
  EC50: 50 nM
[6]
  EC50: 580 nM
Liver microsomes [7]
  CLH: 219 µL/min/mg
[8]
  Ratio EC50: 5
[3]
  EC50: 20 nM
[4]
  CC50 at 48 h: 4600 nM
Liver microsomes [10]
  t1/2: 31.64 min
[11]
  Activity: Non-toxic

## C=C(C)[C@@H]1CC[C@]2(C(=O)NCCOCCOCC(=O)NCC(=O)O)CC[C@]3(C)[C@H](CC[C@@H]4[C@@]5(C)CC[C@H](O)C(C)(C)[C@@H]5CC[C@]43C)[C@@H]12
[5]
  EC50: > 4000 nM
[11]
  Activity: Non-toxic

## C=C(C)[C@@H]1CC[C@]2(C(=O)NCCCCCCCNC(=O)[C@H](CCC(N)=O)NC(=O)OC(C)(C)C)CC[C@]3(C)[C@H](CC[C@@H]4[C@@]5(C)CC[C@H](O)C(C)(C)[C@@H]5CC[C@]43C)[C@@H]12
[5]
  EC50: 40 nM
[6]
  EC50: 360 nM
Liver microsomes [7]
  CLH: 366 µL/min/mg
[8]
  Ratio EC50: 5
[3]
  EC50: 90 nM
[4]
  CC50 at 48 h: 7400 nM
Liver microsomes [10]
  t1/2: 18.93 min
[11]
  Activity: Non-toxic

## C=C(C)[C@@H]1CC[C@]2(C(=O)NCCOCCOCC(=O)N[C@@H](C)C(=O)O)CC[C@]3(C)[C@H](CC[C@@H]4[C@@]5(C)CC[C@H](O)C(C)(C)[C@@H]5CC[C@]43C)[C@@H]12
[5]
  EC50: > 4000 nM
[11]
  Activity: Non-toxic

## C=C(C)[C@@H]1CC[C@]2(C(=O)NCCCCC/C=C(/F)C(=O)NCC(=O)O)CC[C@]3(C)[C@H](CC[C@@H]4[C@@]5(C)CC[C@H](O)C(C)(C)[C@@H]5CC[C@]43C)[C@@H]12
[5]
  EC50: 410 nM
[11]
  Activity: Non-toxic

## C=C(C)[C@@H]1CC[C@]2(C(=O)NCCCCCCCCC(=O)N[C@@H](CC(N)=O)C(=O)OC)CC[C@]3(C)[C@H](CC[C@@H]4[C@@]5(C)CC[C@H](O)C(C)(C)[C@@H]5CC[C@]43C)[C@@H]12
[5]
  EC50: 110 nM
[11]
  Activity: Non-toxic

## C=C(C)[C@@H]1CC[C@]2(C(=O)NCCOCCOCCNC(=O)Cc3nnn[nH]3)CC[C@]3(C)[C@H](CC[C@@H]4[C@@]5(C)CC[C@H](O)C(C)(C)[C@@H]5CC[C@]43C)[C@@H]12
[5]
  EC50: > 4000 nM
[11]
  Activity: Non-toxic

## C=C(C)[C@@H]1CC[C@]2(C(=O)NCCCCCCCCNC(=O)C(CCC#N)NC(=O)OC(C)(C)C)CC[C@]3(C)[C@H](CC[C@@H]4[C@@]5(C)CC[C@H](O)C(C)(C)[C@@H]5CC[C@]43C)[C@@H]12 (stereo partly specified)
[5]
  EC50: 80 nM
[11]
  Activity: Non-toxic

## C=C(C)[C@@H]1CC[C@]2(C(=O)NCCCCCCCCC(=O)N[C@@H](CCC(N)=O)C(=O)OC(C)(C)C)CC[C@]3(C)[C@H](CC[C@@H]4[C@@]5(C)CC[C@H](O)C(C)(C)[C@@H]5CC[C@]43C)[C@@H]12
[5]
  EC50: 140 nM
[11]
  Activity: Non-toxic

## C=C(C)[C@@H]1CC[C@]2(C(=O)NCCCCCCCCC(=O)N[C@@H](Cc3ccccc3)C(=O)OC)CC[C@]3(C)[C@H](CC[C@@H]4[C@@]5(C)CC[C@H](O)C(C)(C)[C@@H]5CC[C@]43C)[C@@H]12
[5]
  EC50: 720 nM
[11]
  Activity: Non-toxic

## C=C(C)[C@@H]1CC[C@]2(C(=O)NCCCCCCCNC(=O)[C@H](C)NC(=O)OC(C)(C)C)CC[C@]3(C)[C@H](CC[C@@H]4[C@@]5(C)CC[C@H](O)C(C)(C)[C@@H]5CC[C@]43C)[C@@H]12
[5]
  EC50: 110 nM
[11]
  Activity: Non-toxic

## C=C(C)[C@@H]1CC[C@]2(C(=O)NCCCCCCCCNC(=O)[C@H](C)NC(=O)OC(C)(C)C)CC[C@]3(C)[C@H](CC[C@@H]4[C@@]5(C)CC[C@H](O)C(C)(C)[C@@H]5CC[C@]43C)[C@@H]12
[5]
  EC50: 90 nM
[11]
  Activity: Non-toxic

## C=C(C)[C@@H]1CC[C@]2(C(=O)NCCCCCCCCNC(=O)[C@@H]3CCCN3C(=O)OC(C)(C)C)CC[C@]3(C)[C@H](CC[C@@H]4[C@@]5(C)CC[C@H](O)C(C)(C)[C@@H]5CC[C@]43C)[C@@H]12
[5]
  EC50: 160 nM
[11]
  Activity: Non-toxic

## CC(C)[C@@H]1CC[C@]2(C(=O)NCCCCCCCCC(=O)N[C@@H](CCC(N)=O)C(=O)O)CC[C@]3(C)[C@H](CC[C@@H]4[C@@]5(C)CC[C@H](O)C(C)(C)[C@@H]5CC[C@]43C)[C@@H]12
[5]
  EC50: 40 nM
[6]
  EC50: 830 nM
Liver microsomes [7]
  CLH: 280 µL/min/mg
[8]
  Ratio EC50: 5
[3]
  EC50: 240 nM
[4]
  CC50 at 48 h: 18600 nM
Liver microsomes [10]
  t1/2: 24.75 min
[11]
  Activity: Non-toxic

## C=C(C)[C@@H]1CC[C@]2(C(=O)NCCCCCCCCC(=O)N(C)CC#N)CC[C@]3(C)[C@H](CC[C@@H]4[C@@]5(C)CC[C@H](O)C(C)(C)[C@@H]5CC[C@]43C)[C@@H]12
[5]
  EC50: 810 nM
[11]
  Activity: Non-toxic

## C=C(C)[C@@H]1CC[C@]2(C(=O)NCCCCC/C=C/C(=O)O)CC[C@]3(C)[C@H](CC[C@@H]4[C@@]5(C)CC[C@H](O)C(C)(C)[C@@H]5CC[C@]43C)[C@@H]12
[5]
  EC50: > 4000 nM
[11]
  Activity: Non-toxic

## C=C(C)[C@@H]1CC[C@]2(C(=O)NCCCCCCCCCC(=O)N[C@@H](CC(N)=O)C(=O)OC)CC[C@]3(C)[C@H](CC[C@@H]4[C@@]5(C)CC[C@H](O)C(C)(C)[C@@H]5CC[C@]43C)[C@@H]12
[5]
  EC50: 80 nM
[11]
  Activity: Non-toxic

## C=C(C)[C@@H]1CC[C@]2(C(=O)NCCCCCCCCCC(=O)N[C@@H](CCC(N)=O)C(=O)OC)CC[C@]3(C)[C@H](CC[C@@H]4[C@@]5(C)CC[C@H](O)C(C)(C)[C@@H]5CC[C@]43C)[C@@H]12
[5]
  EC50: 60 nM
[11]
  Activity: Non-toxic

## C=C(C)[C@@H]1CC[C@]2(C(=O)NCCCCCCCCC(=O)N[C@@H](C)C(=O)OC)CC[C@]3(C)[C@H](CC[C@@H]4[C@@]5(C)CC[C@H](O)C(C)(C)[C@@H]5CC[C@]43C)[C@@H]12
[5]
  EC50: 70 nM
[11]
  Activity: Non-toxic

## C=C(C)[C@@H]1CC[C@]2(C(=O)NCCCCCCCCC(=O)N[C@H](C(=O)OC)[C@@H](C)OC(C)(C)C)CC[C@]3(C)[C@H](CC[C@@H]4[C@@]5(C)CC[C@H](O)C(C)(C)[C@@H]5CC[C@]43C)[C@@H]12
[5]
  EC50: 3490 nM
[11]
  Activity: Non-toxic

## C=C(C)[C@@H]1CC[C@]2(C(=O)NCCCCCCCCC(=O)N[C@@H](CCC(=O)OC)C(=O)OC)CC[C@]3(C)[C@H](CC[C@@H]4[C@@]5(C)CC[C@H](O)C(C)(C)[C@@H]5CC[C@]43C)[C@@H]12
[5]
  EC50: 60 nM
[11]
  Activity: Non-toxic

## C=C(C)[C@@H]1CC[C@]2(C(=O)NCCCCCCCC(=O)N[C@@H](CCC(N)=O)C(=O)OC)CC[C@]3(C)[C@H](CC[C@@H]4[C@@]5(C)CC[C@H](O)C(C)(C)[C@@H]5CC[C@]43C)[C@@H]12
[5]
  EC50: 140 nM
[11]
  Activity: Non-toxic
